Data taken from ChEMBL document CHEMBL3817726, “Chemically Diverse Group I p21-Activated Kinase (PAK) Inhibitors Impart Acute Cardiovascular Toxicity with a Narrow Therapeutic Window” (J Med Chem, 2016).
Converted amounts (≈) assume the structure as drawn. Values belong to the molecule of their own block, whether it stands above or below them. The source made the active and inactive calls. No cut-off for these calls is given here.

Key:
Homo sapiens [1] = species on record: Homo sapiens; test: Selectivity for human recombinant N-terminal 6-His-tagged PAK1 kinase domain (249 to 545 residues) over LCK (unknown origin)
[2] = target: Serine/threonine-protein kinase PAK 1 (Homo sapiens, UniProt Q13153); test: Inhibition of human recombinant N-terminal 6-His-tagged PAK1 kinase domain (249 to 545 residues) expressed in Escherichia coli BL21(DE3) assessed as phosphorylation of coumarin labeled FRET peptide substrate at Ser/Thr19 preincubated for 10 mins followed by ATP addition measured after 60 mins by Z'-LYTE assay
Serine/threonine-protein kinase PAK 1, sequence (Q13153 whole entry, the tested form may be a part): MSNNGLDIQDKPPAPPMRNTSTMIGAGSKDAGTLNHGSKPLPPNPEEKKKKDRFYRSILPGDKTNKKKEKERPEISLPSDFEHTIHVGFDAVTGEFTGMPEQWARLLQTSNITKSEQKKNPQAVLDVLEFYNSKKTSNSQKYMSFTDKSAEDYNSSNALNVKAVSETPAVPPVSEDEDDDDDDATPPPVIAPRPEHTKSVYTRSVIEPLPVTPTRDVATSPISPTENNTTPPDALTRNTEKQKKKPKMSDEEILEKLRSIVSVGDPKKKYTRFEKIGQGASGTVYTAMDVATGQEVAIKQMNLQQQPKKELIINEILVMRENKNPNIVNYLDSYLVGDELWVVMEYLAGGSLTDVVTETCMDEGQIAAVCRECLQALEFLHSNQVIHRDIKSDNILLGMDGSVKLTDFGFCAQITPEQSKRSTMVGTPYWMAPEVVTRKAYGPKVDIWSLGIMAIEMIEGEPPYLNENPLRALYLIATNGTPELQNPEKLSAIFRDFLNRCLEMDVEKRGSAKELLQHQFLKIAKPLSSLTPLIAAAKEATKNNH

Homo sapiens [3] = species on record: Homo sapiens; test: Selectivity for human recombinant N-terminal 6-His-tagged PAK1 kinase domain (249 to 545 residues) over human recombinant PAK4 kinase domain
[4] = Fraction unbound in mouse plasma at 30 to 60 mg/kg, po; format: ADME, organism-based
[5] = target: Sodium channel protein type 1 subunit alpha (Homo sapiens) (UniProt P35498); test: Inhibition of human Nav1.1 assessed as phasic block of sodium current at 1 to 10 uM treated for 3 mins by automatic parallel patch clamp method
[6] = target: T1, Sodium channel protein type 5 subunit alpha (Homo sapiens, UniProt Q14524); test: Inhibition of human Nav1.5 expressed in CHO cells assessed as phasic block of sodium current at 1 to 10 uM treated for 3 mins by automatic parallel patch clamp method; format: cell-based; settings: 0.05 h
T1 sequence (Q14524 whole entry, the tested form may be a part): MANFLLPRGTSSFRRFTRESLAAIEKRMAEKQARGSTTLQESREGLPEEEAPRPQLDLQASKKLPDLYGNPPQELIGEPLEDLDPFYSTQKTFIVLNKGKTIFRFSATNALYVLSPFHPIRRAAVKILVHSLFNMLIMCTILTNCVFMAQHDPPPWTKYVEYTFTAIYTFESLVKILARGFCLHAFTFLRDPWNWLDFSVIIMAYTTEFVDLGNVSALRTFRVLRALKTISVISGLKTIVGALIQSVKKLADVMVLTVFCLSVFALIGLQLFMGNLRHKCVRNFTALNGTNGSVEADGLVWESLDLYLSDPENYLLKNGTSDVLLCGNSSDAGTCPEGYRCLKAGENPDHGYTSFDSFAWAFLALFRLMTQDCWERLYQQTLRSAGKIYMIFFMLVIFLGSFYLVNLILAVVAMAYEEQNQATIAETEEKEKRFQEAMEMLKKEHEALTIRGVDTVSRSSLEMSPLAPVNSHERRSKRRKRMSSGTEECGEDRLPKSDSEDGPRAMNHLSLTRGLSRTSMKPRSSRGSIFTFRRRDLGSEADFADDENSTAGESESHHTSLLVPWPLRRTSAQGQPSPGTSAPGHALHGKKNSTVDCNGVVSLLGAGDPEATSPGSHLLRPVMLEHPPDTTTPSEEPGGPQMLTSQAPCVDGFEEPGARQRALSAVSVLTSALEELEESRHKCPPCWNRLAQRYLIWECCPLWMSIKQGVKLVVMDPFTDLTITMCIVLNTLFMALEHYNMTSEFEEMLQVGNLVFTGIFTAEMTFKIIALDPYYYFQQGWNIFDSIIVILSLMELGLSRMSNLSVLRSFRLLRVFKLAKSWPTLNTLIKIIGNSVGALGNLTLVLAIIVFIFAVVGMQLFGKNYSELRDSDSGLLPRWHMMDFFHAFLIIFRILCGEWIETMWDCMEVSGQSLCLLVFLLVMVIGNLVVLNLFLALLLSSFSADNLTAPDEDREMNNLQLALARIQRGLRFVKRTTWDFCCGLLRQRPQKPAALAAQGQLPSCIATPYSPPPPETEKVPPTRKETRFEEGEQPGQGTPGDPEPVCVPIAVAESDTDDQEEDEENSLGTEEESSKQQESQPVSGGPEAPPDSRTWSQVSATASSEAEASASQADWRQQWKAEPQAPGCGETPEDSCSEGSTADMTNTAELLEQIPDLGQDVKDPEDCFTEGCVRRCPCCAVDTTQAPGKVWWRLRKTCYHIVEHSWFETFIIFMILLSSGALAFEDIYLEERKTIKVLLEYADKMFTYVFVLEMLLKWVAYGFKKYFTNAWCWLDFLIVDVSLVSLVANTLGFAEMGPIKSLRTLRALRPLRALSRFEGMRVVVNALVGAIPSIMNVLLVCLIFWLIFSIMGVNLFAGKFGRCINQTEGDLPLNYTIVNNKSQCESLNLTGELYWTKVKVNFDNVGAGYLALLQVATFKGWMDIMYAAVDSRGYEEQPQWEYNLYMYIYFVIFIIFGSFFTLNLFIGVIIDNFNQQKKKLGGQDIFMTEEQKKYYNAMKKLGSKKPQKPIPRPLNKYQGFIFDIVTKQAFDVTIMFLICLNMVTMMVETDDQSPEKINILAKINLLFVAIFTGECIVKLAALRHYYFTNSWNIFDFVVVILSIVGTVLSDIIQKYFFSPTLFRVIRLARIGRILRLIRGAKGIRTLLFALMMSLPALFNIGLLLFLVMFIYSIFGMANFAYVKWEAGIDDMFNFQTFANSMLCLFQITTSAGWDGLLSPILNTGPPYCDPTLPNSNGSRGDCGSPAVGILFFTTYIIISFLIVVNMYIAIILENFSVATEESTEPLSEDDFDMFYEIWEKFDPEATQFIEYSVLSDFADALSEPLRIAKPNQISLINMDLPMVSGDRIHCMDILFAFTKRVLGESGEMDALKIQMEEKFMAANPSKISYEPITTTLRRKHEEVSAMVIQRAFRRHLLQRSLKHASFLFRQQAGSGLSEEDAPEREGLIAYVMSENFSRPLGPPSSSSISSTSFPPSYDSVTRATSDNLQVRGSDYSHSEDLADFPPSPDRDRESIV

Heart [7] = test: Cardiotoxicity in Langendorff perfused Sprague-Dawley rat heart assessed as increase in PR interval at 15 uM treated for 15 mins; format: toxicity, tissue-based; settings: 0.25 h
How it was run: (§1)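 Hearts from Sprague Dawley rats were perfused in a Langendorff preparation and paced via the right atrium at 10-15% above the intrinsic heart rate. Each heart received increasing concentrations of 0, 0.5, 1.5, 5 and 15 µM, for 15 min at each level (n=5). Hemodynamic and electrocardiographic parameters were recorded throughout.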

Heart [8] = test: Cardiotoxicity in Langendorff perfused Sprague-Dawley rat heart assessed as increase in left ventricular systolic pressure at 1.5 to 15 uM treated for 15 mins; format: toxicity, tissue-based; settings: 0.25 h; how it was run: as §1
Heart [9] = test: Cardiotoxicity in Langendorff perfused Sprague-Dawley rat heart assessed as increase in coronary perfusion pressure at 1.5 to 15 uM treated for 15 mins; format: toxicity, tissue-based; settings: 0.25 h; how it was run: as §1
[10] = Cmax associated with acute adverse effect in mouse at 30 to 60 mg/kg, po; format: ADME, organism-based; settings: in vivo
How it was run: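 Mouse tolerability studies tested multiple doses, given orally or intraperitoneally. Plasma drug concentrations were measured, including at a 15 min time point. The minimum concentration associated with adverse clinical signs or death was taken as the adverse Cmax and was converted to an unbound value.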

Heart [11] = test: Cardiotoxicity in Langendorff perfused Sprague-Dawley rat heart assessed as decrease in dP/dt maximum at 1.5 to 15 uM treated for 15 mins; format: toxicity, tissue-based; settings: 0.25 h; how it was run: as §1
Mus musculus [12] = test: In vivo inhibition of PAK1/2 in human NCI-H292 cells xenografted in mouse assessed as phosphorylation of MEK1 at serine 298 at 25 mg/kg, po bid; format: functional, organism-based
Heart [13] = test: Cardiotoxicity in Langendorff perfused Sprague-Dawley rat heart assessed as ventricular fibrillation at 5 uM treated for 15 mins; format: toxicity, tissue-based; settings: 0.25 h; how it was run: as §1
[14] = target: 5-hydroxytryptamine receptor 4 (Homo sapiens) (UniProt Q13639); settings: CHO, 10 uM
Heart [15] = test: Cardiotoxicity in Langendorff perfused Sprague-Dawley rat heart assessed as increase in left ventricular end diastolic pressure at 1.5 to 15 uM treated for 15 mins; format: toxicity, tissue-based; settings: 0.25 h; how it was run: as §1
Heart [16] = test: Cardiotoxicity in Langendorff perfused Sprague-Dawley rat heart assessed as decrease in dP/dtmax/P at 1.5 to 15 uM treated for 15 mins; format: toxicity, tissue-based; settings: 0.25 h; how it was run: as §1
Heart [17] = test: Cardiotoxicity in Langendorff perfused Sprague-Dawley rat heart assessed as increase in PR interval at 5 uM treated for 15 mins; format: toxicity, tissue-based; settings: 0.25 h; how it was run: as §1
[18] = target: Serine/threonine-protein kinase 26 (Homo sapiens) (UniProt Q9P289); settings: 0.1 uM
Heart [19] = test: Cardiotoxicity in Langendorff perfused Sprague-Dawley rat heart assessed as decrease in left ventricular developed pressure at 1.5 to 15 uM treated for 15 mins; format: toxicity, tissue-based; settings: 0.25 h; how it was run: as §1
Mus musculus [20] = test: fCmax associated with acute adverse effect in mouse at 30 to 60 mg/kg, po; format: ADME, organism-based; settings: in vivo
How it was run: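 Mouse tolerability studies at multiple doses, oral or intraperitoneal. Minimum unbound plasma concentration associated with adverse effects (total Cmax converted to unbound) compared with IC50 for inhibition of MEK1 S298 phosphorylation in cells.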

[21] = target: Serine/threonine-protein kinase 25 (Homo sapiens) (UniProt O00506); settings: 0.1 uM
Serine/threonine-protein kinase 25 (Homo sapiens), sequence (O00506 whole entry, looked up): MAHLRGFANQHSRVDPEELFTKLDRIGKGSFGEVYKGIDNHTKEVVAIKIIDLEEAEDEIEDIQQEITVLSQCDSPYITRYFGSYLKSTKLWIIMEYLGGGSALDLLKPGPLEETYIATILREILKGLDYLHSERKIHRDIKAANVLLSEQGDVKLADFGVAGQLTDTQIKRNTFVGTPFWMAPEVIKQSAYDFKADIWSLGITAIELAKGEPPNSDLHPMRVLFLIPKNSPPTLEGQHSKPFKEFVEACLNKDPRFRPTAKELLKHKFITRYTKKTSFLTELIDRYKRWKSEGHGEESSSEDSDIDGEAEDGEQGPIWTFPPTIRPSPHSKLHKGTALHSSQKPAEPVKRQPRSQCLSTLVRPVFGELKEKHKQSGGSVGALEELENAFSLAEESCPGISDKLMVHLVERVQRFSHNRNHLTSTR

[22] = target: Serine/threonine-protein kinase 24 (Homo sapiens) (UniProt Q9Y6E0); settings: 0.1 uM
[23] = target: 5-hydroxytryptamine receptor 2B (Homo sapiens) (UniProt P41595); settings: CHO, 10 uM
5-hydroxytryptamine receptor 2B (Homo sapiens), sequence (P41595 whole entry): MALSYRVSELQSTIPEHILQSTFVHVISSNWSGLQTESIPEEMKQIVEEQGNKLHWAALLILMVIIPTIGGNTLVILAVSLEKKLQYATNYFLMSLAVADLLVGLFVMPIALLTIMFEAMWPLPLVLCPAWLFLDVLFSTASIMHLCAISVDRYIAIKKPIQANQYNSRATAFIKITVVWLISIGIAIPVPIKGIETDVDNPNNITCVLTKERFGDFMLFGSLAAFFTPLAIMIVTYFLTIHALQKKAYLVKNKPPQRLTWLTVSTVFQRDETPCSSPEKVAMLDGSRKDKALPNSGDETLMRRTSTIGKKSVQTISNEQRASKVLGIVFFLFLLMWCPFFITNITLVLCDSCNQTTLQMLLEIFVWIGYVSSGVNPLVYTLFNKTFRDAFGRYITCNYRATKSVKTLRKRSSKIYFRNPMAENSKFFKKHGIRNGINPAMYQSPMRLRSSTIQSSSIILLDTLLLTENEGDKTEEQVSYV

[24] = target: T1, Sodium channel protein type 5 subunit alpha; test: Inhibition of human Nav1.5 expressed in CHO cells assessed as tonic block of sodium current at 1 to 10 uM treated for 3 mins by automatic parallel patch clamp method; format: cell-based; settings: 0.05 h
Heart [25] = test: Cardiotoxicity in Langendorff perfused Sprague-Dawley rat heart assessed as decrease in dP/dt minimum at 1.5 to 15 uM treated for 15 mins; format: toxicity, tissue-based; settings: 0.25 h; how it was run: as §1
MDR1 = test: Permeability across apical to basolateral side in MDCK cells expressing MDR1; format: ADME, cell-based, Canis lupus familiaris; settings: dog, read-out: permeability
Homo sapiens [26] = species on record: Homo sapiens; test: Inhibition of Na+/Ca2+ ATPase (unknown origin) at 30 uM
[27] = Antitumor activity against human MDA-MB-175 cells xenografted in mouse assessed as tumor growth inhibition at 25 mg/kg, po bid relative to control; format: functional; settings: read-out: TGI
Heart [28] = test: Cardiotoxicity in Langendorff perfused Sprague-Dawley rat heart assessed as loss of 1:1 atrioventricular conduction at 5 to 15 uM treated for 15 mins; format: toxicity, tissue-based; settings: 0.25 h; how it was run: as §1
[29] = target: Voltage-gated inwardly rectifying potassium channel KCNH2 (Homo sapiens, UniProt Q12809); test: Inhibition of human ERG expressed in mammalian cells treated for 3 mins by automatic parallel patch clamp method; format: cell-based; settings: 0.05 h
Voltage-gated inwardly rectifying potassium channel KCNH2, sequence (Q12809 whole entry): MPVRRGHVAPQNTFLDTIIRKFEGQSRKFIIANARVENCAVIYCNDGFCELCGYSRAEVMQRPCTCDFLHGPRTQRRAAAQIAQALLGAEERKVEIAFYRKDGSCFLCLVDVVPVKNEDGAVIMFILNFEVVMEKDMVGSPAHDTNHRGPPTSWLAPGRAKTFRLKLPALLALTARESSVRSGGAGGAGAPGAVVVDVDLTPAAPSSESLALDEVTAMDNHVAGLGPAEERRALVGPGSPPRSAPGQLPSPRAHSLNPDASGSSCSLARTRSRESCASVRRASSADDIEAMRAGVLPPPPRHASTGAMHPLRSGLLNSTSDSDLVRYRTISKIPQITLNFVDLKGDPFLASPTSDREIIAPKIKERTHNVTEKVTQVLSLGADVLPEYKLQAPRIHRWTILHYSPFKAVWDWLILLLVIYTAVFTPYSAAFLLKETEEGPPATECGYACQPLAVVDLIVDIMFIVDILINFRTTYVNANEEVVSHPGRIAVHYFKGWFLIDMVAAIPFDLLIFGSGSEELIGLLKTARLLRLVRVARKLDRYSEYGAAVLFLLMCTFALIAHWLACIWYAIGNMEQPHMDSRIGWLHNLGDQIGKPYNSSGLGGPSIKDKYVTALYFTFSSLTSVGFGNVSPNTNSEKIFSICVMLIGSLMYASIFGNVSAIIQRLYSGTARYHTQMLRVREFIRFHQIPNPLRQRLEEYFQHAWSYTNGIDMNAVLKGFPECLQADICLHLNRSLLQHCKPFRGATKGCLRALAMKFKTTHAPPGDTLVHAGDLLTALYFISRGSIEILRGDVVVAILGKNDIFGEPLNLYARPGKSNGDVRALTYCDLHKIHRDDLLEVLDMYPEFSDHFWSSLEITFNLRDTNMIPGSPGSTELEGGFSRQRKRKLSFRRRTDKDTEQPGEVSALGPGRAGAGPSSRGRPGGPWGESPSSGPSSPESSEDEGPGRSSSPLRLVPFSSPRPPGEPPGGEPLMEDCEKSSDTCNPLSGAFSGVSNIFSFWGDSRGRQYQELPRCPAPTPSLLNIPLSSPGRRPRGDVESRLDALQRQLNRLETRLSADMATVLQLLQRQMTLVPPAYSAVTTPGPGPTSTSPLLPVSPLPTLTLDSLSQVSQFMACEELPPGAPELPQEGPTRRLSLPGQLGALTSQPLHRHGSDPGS

[30] = target: 5-hydroxytryptamine receptor 2A (Homo sapiens) (UniProt P28223); settings: HEK293, 10 uM
[31] = target: Serine/threonine-protein kinase PAK 3 (Homo sapiens) (UniProt O75914); settings: 0.1 uM
[32] = target: Tyrosine-protein kinase Lck (Homo sapiens) (UniProt P06239); settings: 0.1 uM
[33] = target: Sodium/potassium-transporting ATPase (Homo sapiens) (UniProt P05023+P14415+P05026+P50993+P54709+P13637+Q13733+P54710); settings: 30 uM
Rattus norvegicus = species on record: Rattus norvegicus; settings: Cerebral cortex, 10 uM
Heart [34] = test: Cardiotoxicity in Langendorff perfused Sprague-Dawley rat heart assessed as decrease in dP/dtmax/P at 40 mmHg at 1.5 to 15 uM treated for 15 mins; format: toxicity, tissue-based; settings: 0.25 h; how it was run: as §1
[35] = target: 5-hydroxytryptamine receptor 1B (Rattus norvegicus) (UniProt P28564); settings: Cerebral cortex, 10 uM
5-hydroxytryptamine receptor 1B (Rattus norvegicus), sequence (P28564 whole entry): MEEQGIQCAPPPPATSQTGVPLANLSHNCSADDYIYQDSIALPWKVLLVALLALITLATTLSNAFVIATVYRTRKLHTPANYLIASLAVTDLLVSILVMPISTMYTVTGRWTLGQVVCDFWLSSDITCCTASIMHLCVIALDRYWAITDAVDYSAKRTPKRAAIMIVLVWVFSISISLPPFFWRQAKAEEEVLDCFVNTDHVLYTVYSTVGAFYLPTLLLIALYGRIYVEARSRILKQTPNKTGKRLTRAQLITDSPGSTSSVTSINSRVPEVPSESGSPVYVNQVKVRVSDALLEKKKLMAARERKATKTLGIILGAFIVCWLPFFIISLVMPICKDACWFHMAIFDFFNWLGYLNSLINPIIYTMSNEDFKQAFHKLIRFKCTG

NCI-H292 = test: Antitumor activity against human NCI-H292 cells xenografted in mouse assessed as tumor growth inhibition at 25 mg/kg, po bid relative to control; format: functional; settings: read-out: TGI
[36] = target: Voltage-dependent T-type calcium channel subunit alpha-1H (Homo sapiens) (UniProt O95180); test: Inhibition of human Cav3.2 expressed in HEK293 cells at 1 to 10 uM treated for 3 mins by automatic parallel patch clamp method; format: cell-based
[37] = target: Sodium channel protein type 1 subunit alpha (Homo sapiens) (UniProt P35498); test: Inhibition of human Nav1.1 assessed as tonic block of sodium current at 1 to 10 uM treated for 3 mins by automatic parallel patch clamp method
[38] = Lipophilicity, log D of the compound at pH 7.4; format: physicochemical; settings: buffer
[39] = Apparent permeability across apical to basolateral side in MDCK cells at 10 uM after 60 mins; format: ADME, cell-based, Canis lupus familiaris; settings: dog
[40] = Efflux ratio of permeability across basolateral to apical side over apical to basolateral side in MDCK cells at 10 uM after 60 mins; format: ADME, cell-based, Canis lupus familiaris; settings: dog
[41] = Kinetic solubility of the compound at pH 7.4; format: physicochemical; settings: buffer, read-out: Kinetic_solubility
[42] = target: Serine/threonine-protein kinase PAK 1/PAK 2 (Homo sapiens, UniProt Q13177+Q13153); test: Inhibition of PAK1/2 in human EBC1 cells assessed as phosphorylation of MEK1 at serine 298 after 2 hrs by HTRF assay; format: cell-based

SMILES: CNc1ncc2cc(-c3ccccc3Cl)c(=O)n(CCCN)c2n1
- Selectivity ratio (Homo sapiens [1]): 0.4
- Ki [2]: 382 nM
- Selectivity ratio (Homo sapiens [3]): > 7.6

SMILES: Cc1nccn(-c2ccc(-c3cc4cnc(NC5COC5)nc4n(CC4CCNCC4(F)F)c3=O)c(Cl)c2)c1=O (single isomer, unassigned; enantiomer 2)
- Ki [2]: 12 nM

SMILES: CNc1ncc2cc(-c3ccc(-c4cccc(C)n4)cc3Cl)c(=O)n(C[C@H]3OC[C@H](N)CO3)c2n1
- fraction unbound [4]: 0.003
- inhibition [5]: inactive
- inhibition (INH) [6]: Not Active
- Activity (Heart [7]): 34%
- Activity (Heart [8]): Toxic
- Activity (Heart [9]): 64%
- Cmax [10]: 55 µM
- Activity (Heart [11]): Toxic
- inhibition (Mus musculus [12]): Active
- Activity (Heart [13]): Toxic
- inhibition [14]: > 75%
- Activity (Heart [15]): Toxic
- Activity (Heart [16]): Toxic
- Activity (Heart [17]): 37%
- inhibition [18]: > 75%
- Activity (Heart [19]): Toxic
- fCmax (Mus musculus [20]): 0.16 µM
- inhibition [21]: > 75%
- inhibition [22]: > 75%
- inhibition [23]: > 75%
- inhibition (INH) [24]: Not Active
- Activity (Heart [25]): Toxic
- Papp A→B (MDR1): 0.3 ×10⁻⁶ cm/s
- inhibition (Homo sapiens [26]): inactive
- inhibition in vivo at 25 mg/kg [27]: 60%
- Activity (Heart [28]): Toxic
- inhibition (INH) [29]: Not Active
- inhibition [30]: > 75%
- inhibition [31]: > 75%
- inhibition [32]: > 75%
- inhibition [33]: inactive
- inhibition (Rattus norvegicus): > 75%
- Activity (Heart [34]): Toxic
- inhibition [35]: > 75%
- inhibition in vivo at 25 mg/kg (NCI-H292): 60%
- inhibition [36]: inactive
- inhibition [37]: inactive

SMILES: COCCn1c(=O)c(-c2ccc(-n3cccc(C)c3=O)cc2Cl)cc2cnc(NC3COC3)nc21
- logD [38]: 1.9
- Papp A→B at 1 h, 10 µM [39]: 7.6 ×10⁻⁶ cm/s
- efflux ratio at 1 h, 10 µM [40]: 2
- solubility kinetic [41]: 38 µM (≈ 18.8 µg/mL)
- Selectivity ratio (Homo sapiens [1]): 158
- Ki [2]: 5.9 nM
- IC50 [42]: 290 nM

Next, values leading:

- Selectivity ratio (Homo sapiens [1]): 429
- Ki [2]: 4.6 nM
- Selectivity ratio (Homo sapiens [3]): > 642
SMILES: CNc1ncc2cc(-c3ccc(-n4ccnc(C)c4=O)cc3Cl)c(=O)n(CCCN)c2n1

- Selectivity ratio (Homo sapiens [1]): 10
- Selectivity ratio (Homo sapiens [3]): > 52
SMILES: CNc1ncc2cc(-c3ccc(N4CCN(C)C4=O)cc3Cl)c(=O)n(CCCN)c2n1

- Selectivity ratio (Homo sapiens [1]): 86
- Ki [2]: 36 nM
- Selectivity ratio (Homo sapiens [3]): > 82
SMILES: CNc1ncc2cc(-c3ccc(-n4ccccc4=O)cc3Cl)c(=O)n(CCCN)c2n1

- Selectivity ratio (Homo sapiens [1]): 76
- Ki [2]: 13 nM
- Selectivity ratio (Homo sapiens [3]): > 232
SMILES: CNc1ncc2cc(-c3ccc(-n4ccn(C)c4=O)cc3Cl)c(=O)n(CCCN)c2n1

- Selectivity ratio (Homo sapiens [1]): 25
- Ki [2]: 89 nM
- Selectivity ratio (Homo sapiens [3]): > 33
SMILES: CNc1ncc2cc(-c3ccc(N4CCCC4=O)cc3Cl)c(=O)n(CCCN)c2n1
